In ChEMBL document CHEMBL1687700, “Discovery of an Orally Efficacious Imidazo[5,1-f][1,2,4]triazine Dual Inhibitor of IGF-1R and IR” (ACS Med Chem Lett, 2010):
Values belong to the compound of their own block, whether it stands above or below them. Calls of active or inactive are those of the source. No cut-off for these calls is given here.

Key:
Mus musculus [1] = experiment: Inhibition of human IGF1R phosphorylation in human GEO cells xenografted in CD-1 nu/nu mouse assessed as sustained inhibition measured 24 hrs post last dose at 20 mg/kg, po qd administered for 14 days
[2] = molecular target: RAC-alpha serine/threonine-protein kinase (Homo sapiens) (UniProt P31749); experiment: Inhibition of AKT phosphorylation in human GEO cells; assay type: cell-based
Chain of RAC-alpha serine/threonine-protein kinase (Homo sapiens) (P31749 whole entry): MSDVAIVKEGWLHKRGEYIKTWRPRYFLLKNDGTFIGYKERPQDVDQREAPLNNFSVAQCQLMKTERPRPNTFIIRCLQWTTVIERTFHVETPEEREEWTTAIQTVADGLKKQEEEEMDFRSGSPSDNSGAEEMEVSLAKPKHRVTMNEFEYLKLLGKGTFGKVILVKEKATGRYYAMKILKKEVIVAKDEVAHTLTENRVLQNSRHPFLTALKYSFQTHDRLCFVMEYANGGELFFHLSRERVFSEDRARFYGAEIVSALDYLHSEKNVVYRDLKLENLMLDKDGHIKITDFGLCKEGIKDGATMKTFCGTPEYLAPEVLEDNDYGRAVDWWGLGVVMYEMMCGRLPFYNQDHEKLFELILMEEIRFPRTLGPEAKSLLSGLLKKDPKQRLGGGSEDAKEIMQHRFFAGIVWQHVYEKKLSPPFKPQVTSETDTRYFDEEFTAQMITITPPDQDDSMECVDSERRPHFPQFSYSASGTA

Mus musculus [3] = experiment: Increase in blood glucose level in CD-1 nu/nu mouse at 10 mg/kg, po after 24 hrs; assay type: functional, organism-based; design: dose 10 mg/kg
In short: (§1)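 Blood glucose measured in GEO xenograft mice after the last dose of a 14-day oral dosing study, over a time course to 24 h.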

Mus musculus [4] = experiment: Increase in blood glucose level in CD-1 nu/nu mouse at 10 mg/kg, po upto 8 hrs; assay type: functional, organism-based; design: dose 10 mg/kg
In short: as §1

[5] = Permeability of the compound by PAMPA assay at pH 5.0; assay type: ADME; conditions: read-out: permeability
In short: (§2)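 Parallel artificial membrane permeability assay run at pH 5.0 and pH 7.4; permeability reported in nm/s.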

[6] = Oral bioavailability in Sprague-Dawley rat at 25 mg/kg administered as single dose; assay type: ADME, organism-based; conditions: in vivo
[7] = Volume of distribution at steady state in CD-1 mouse at 5 mg/kg, iv administered as single dose; assay type: ADME, organism-based; design: dose 5 mg/kg, route intravenous; conditions: in vivo, read-out: Vdss
[8] = Antiproliferative activity against human GEO cells expressing IGF-1R assessed as intracellular ATP content after 3 days by Cell Titre-Glo luminescent assay; assay type: functional, cell-based; conditions: 72 h
[9] = Clearance in Sprague-Dawley rat at 5 mg/kg, iv administered as single dose; assay type: ADME, organism-based; design: dose 5 mg/kg, route intravenous; conditions: in vivo
In short: (§3)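 Single 5 mg/kg iv dose used to derive clearance and Vss; median values reported per species (female rat, male rhesus monkey).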

[10] = Volume of distribution at steady state in Sprague-Dawley rat at 5 mg/kg, iv administered as single dose; assay type: ADME, organism-based; design: dose 5 mg/kg, route intravenous; conditions: in vivo, read-out: Vdss
In short: as §3

[11] = Extraction ratio of hepatic clearance to hepatic blood flow in mouse microsomes; assay type: ADME, Microsome; conditions: liver microsomes
Mus musculus [12] = experiment: (§4) Oral bioavailability in CD-1 mouse at 25 mg/kg, po administered as single dose; assay type: ADME, organism-based; conditions: mouse, in vivo
[13] = Cmax in Sprague-Dawley rat at 25 mg/kg, po administered as single dose; assay type: ADME, organism-based; design: dose 25 mg/kg, route oral; conditions: in vivo
[14] = Extraction ratio of hepatic clearance to hepatic blood flow in human microsomes; assay type: ADME, Microsome; conditions: liver microsomes
Insulin receptor = Insulin receptor (Homo sapiens, UniProt P06213); experiment: Inhibition of auto-phosphorylation of human IR expressed in human HepG2 cells after 2 hrs by luminometry; assay type: cell-based
Chain of Insulin receptor (P06213 28-758 limits assumed): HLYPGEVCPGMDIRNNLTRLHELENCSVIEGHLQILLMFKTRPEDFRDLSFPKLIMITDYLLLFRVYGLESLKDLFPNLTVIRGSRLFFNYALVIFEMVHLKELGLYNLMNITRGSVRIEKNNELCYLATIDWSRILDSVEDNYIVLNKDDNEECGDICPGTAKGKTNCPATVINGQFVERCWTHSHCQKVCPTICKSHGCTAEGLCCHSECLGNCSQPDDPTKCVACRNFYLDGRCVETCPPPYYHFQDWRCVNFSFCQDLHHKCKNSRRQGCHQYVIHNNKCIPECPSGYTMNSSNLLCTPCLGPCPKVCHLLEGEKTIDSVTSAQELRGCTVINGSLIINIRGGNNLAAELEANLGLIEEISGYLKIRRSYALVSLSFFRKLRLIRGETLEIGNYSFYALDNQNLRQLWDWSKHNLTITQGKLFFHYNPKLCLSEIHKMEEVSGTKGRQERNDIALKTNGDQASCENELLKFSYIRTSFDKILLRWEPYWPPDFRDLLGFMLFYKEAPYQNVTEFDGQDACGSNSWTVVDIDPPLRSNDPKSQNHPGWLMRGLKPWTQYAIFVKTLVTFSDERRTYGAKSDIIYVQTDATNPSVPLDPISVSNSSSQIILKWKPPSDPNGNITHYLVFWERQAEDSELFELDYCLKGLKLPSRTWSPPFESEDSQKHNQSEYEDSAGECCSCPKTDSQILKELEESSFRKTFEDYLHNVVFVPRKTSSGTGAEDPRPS
Chain of Insulin receptor (P06213 763-1382 limits assumed): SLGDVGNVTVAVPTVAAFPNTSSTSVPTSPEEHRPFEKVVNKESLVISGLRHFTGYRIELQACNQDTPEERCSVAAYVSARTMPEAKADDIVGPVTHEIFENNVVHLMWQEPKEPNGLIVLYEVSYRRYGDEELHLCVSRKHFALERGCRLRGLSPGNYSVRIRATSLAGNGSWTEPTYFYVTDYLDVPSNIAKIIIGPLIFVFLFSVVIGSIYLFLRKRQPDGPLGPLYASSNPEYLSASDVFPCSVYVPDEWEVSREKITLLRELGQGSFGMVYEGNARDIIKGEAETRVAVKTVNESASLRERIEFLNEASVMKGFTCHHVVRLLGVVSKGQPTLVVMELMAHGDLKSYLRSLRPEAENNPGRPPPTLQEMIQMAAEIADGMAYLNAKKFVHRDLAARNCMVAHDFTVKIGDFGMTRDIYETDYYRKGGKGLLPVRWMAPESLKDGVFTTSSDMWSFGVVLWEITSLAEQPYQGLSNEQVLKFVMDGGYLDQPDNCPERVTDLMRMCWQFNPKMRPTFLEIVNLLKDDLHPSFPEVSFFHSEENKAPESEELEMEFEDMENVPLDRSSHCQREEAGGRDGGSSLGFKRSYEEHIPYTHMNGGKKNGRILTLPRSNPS

Cytochrome P450 2D6 = Cytochrome P450 2D6 (Homo sapiens, UniProt P10635); experiment: Inhibition of CYP2D6; assay type: ADME
Chain of Cytochrome P450 2D6 (P10635 whole entry): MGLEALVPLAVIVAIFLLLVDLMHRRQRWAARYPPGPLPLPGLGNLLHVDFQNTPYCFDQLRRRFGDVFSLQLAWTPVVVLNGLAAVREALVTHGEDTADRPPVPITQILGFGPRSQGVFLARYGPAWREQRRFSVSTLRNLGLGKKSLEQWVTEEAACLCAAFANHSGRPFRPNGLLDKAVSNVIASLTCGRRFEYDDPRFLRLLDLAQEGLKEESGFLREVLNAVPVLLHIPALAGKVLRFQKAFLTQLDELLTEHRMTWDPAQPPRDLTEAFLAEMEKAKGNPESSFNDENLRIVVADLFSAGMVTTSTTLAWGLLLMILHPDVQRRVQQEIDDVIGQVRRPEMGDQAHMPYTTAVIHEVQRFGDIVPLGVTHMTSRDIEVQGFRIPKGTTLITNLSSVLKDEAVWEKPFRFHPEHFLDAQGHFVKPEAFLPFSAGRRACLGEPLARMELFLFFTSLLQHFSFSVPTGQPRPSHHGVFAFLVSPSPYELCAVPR

[15] = Antiproliferative activity against human GEO cells expressing IR assessed as intracellular ATP content after 3 days by Cell Titre-Glo luminescent assay; assay type: functional, cell-based; conditions: 72 h
[16] = Cmax in CD-1 mouse plasma at 25 mg/kg, po administered as single dose; assay type: ADME, organism-based; design: dose 25 mg/kg, route oral
[17] = molecular target: Insulin-like growth factor 1 receptor (Homo sapiens, UniProt P08069); experiment: Inhibition of auto-phosphorylation of human IGF1R expressed in mouse NIH-3T3 cells after 2 hrs by luminometry; assay type: cell-based, NIH3T3
Chain of Insulin-like growth factor 1 receptor (P08069 31-736 limits assumed): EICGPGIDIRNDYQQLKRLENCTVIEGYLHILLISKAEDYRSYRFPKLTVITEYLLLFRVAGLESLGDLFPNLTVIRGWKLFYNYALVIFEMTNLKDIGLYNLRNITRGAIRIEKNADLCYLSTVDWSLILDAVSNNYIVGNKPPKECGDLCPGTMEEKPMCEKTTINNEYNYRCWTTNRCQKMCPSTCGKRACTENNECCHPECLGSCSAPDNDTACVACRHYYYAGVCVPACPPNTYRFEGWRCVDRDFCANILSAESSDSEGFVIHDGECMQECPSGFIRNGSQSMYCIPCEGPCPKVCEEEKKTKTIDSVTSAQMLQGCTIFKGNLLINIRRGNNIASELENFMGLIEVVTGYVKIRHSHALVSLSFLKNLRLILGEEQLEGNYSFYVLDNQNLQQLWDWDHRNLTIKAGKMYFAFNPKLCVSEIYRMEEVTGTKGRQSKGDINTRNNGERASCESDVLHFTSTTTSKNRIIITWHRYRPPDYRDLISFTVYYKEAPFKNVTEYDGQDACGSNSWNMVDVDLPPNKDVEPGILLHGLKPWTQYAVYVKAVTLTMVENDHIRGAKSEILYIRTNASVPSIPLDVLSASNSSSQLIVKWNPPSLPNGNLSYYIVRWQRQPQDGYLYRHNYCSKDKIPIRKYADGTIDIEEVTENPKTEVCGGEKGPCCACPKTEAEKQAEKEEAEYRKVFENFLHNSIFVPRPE
Chain of Insulin-like growth factor 1 receptor (P08069 741-1367 limits assumed): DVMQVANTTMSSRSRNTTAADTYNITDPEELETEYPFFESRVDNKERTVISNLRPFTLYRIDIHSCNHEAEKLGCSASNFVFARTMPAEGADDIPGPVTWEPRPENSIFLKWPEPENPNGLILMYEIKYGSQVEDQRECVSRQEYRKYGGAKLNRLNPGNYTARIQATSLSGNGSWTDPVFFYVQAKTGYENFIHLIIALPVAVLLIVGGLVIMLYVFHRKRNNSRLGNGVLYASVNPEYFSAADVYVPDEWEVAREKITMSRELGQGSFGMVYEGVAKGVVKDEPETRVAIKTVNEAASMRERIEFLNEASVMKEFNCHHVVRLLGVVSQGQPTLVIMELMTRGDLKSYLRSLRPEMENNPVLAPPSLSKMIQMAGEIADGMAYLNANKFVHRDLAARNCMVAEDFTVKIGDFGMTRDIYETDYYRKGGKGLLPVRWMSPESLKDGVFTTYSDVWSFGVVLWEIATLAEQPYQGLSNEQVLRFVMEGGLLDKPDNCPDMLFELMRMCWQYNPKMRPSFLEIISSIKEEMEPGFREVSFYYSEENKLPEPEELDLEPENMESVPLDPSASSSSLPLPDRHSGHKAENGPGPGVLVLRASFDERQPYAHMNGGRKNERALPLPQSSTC

Cytochrome P450 3A4 = Cytochrome P450 3A4 (Homo sapiens, UniProt P08684); experiment: Inhibition of CYP3A4; assay type: ADME
Chain of Cytochrome P450 3A4 (P08684 whole entry): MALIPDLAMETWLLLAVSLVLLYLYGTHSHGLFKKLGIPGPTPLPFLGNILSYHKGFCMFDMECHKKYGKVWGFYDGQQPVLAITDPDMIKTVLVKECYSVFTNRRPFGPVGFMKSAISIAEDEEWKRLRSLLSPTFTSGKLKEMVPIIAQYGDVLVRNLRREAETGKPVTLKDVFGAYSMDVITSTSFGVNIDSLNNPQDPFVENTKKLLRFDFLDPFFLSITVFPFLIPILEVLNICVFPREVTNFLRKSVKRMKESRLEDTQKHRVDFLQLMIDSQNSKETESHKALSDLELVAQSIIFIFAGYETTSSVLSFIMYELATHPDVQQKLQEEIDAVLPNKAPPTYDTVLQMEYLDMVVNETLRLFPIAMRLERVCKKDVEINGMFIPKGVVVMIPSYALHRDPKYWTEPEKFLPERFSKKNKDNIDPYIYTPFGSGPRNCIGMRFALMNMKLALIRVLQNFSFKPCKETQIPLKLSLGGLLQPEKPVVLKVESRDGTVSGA

[18] = Permeability of the compound by PAMPA assay at pH 7.4; assay type: ADME; conditions: read-out: permeability
In short: as §2

[19] = Genotoxicity in Salmonella Typhimurium by Ames test in presence of S9 liver microsomes; assay type: toxicity, Microsome; conditions: salmonella enterica subsp. enterica serovar typhimurium
[20] = Genotoxicity in Salmonella Typhimurium by Ames test in absence of S9 liver microsomes; assay type: toxicity, Microsome; conditions: salmonella enterica subsp. enterica serovar typhimurium
Cytochrome P450 1A2 = molecular target: T1, Cytochrome P450 1A2 (Homo sapiens, UniProt P05177); experiment: Inhibition of CYP1A2; assay type: ADME
T1 sequence (P05177 whole entry): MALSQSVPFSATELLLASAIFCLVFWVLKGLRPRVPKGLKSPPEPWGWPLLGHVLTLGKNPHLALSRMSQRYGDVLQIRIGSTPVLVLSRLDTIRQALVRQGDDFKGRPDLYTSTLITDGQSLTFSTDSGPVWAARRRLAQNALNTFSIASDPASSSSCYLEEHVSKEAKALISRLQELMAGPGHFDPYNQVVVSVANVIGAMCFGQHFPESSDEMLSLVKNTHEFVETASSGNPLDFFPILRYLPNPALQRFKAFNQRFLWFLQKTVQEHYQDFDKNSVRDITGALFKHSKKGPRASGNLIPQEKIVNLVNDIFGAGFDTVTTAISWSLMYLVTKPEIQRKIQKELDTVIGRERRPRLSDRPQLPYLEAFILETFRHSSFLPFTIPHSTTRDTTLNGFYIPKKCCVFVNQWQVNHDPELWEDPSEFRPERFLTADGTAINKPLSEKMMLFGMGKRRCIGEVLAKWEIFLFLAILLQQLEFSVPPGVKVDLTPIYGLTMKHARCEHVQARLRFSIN

Rattus norvegicus = organism: Rattus norvegicus; experiment: Toxicity in rat after 14 days; assay type: organism-based; conditions: in vivo, 336 h
[21] = AUC in Sprague-Dawley rat at 25 mg/kg, po administered as single dose; assay type: ADME, organism-based; design: dose 25 mg/kg, route oral; conditions: plasma
In short: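 Single oral dose of 25 mg/kg, given as the free base in 50:50 PEG-400:25 mM tartaric acid, to female rats. Plasma AUC (ng h/mL) is reported as the median. Clearance parameters come from a separate 5 mg/kg iv dose.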

[22] = Clearance in CD-1 mouse at 5 mg/kg, iv administered as single dose; assay type: ADME, organism-based; design: dose 5 mg/kg, route intravenous; conditions: in vivo
[23] = as §4; assay type: ADME, organism-based; conditions: CD-1, mouse, in vivo

- inhibition [2]: Active
SMILES: C[C@]1(O)C[C@@H](c2nc(-c3ccc4ccc(-c5ccccc5)nc4c3F)c3c(N)ncnn32)C1 [listing 1 of 2 here]
- inhibition (Mus musculus [1]): Active
- Activity (Mus musculus [3]): inactive
- Activity (Mus musculus [4]): Active

- Papp [5]: 109 ×10⁻⁶ cm/s
- bioavailability [6]: 64%
- Vd [7]: 1 L/kg
- clearance [9]: 4 mL/min/kg
- Vd [10]: 0.97 L/kg
- hepatic extraction ratio [11]: 0.43
- F (Mus musculus [12]): 162%
- Cmax [13]: 11.3 µM
- hepatic extraction ratio [14]: 0.55
- IC50 (Insulin receptor): 76 nM
- IC50 (Cytochrome P450 2D6): > 25000 nM
- Cmax [16]: 20.5 µM
- IC50 [17]: 17 nM
- IC50 (Cytochrome P450 3A4): > 25000 nM
- Papp [18]: 110 ×10⁻⁶ cm/s
- IC50 (Cytochrome P450 1A2): > 25000 nM
- AUC [21]: 62400 ng·h/mL
- clearance [22]: 4 mL/min/kg
SMILES: C[C@]1(O)C[C@@H](c2nc(-c3ccc4ccc(-c5ccccc5)nc4c3F)c3c(N)ncnn32)C1 [listing 2 of 2 here]
- EC50 [8]: 130 nM
- EC50 [15]: 130 nM
- Activity [19]: Non-toxic
- Activity [20]: Non-toxic
- Activity (Rattus norvegicus): Non-toxic

- Papp [5]: 14.5 ×10⁻⁶ cm/s
- Vd [7]: 4.9 L/kg
- bioavailability [23]: 27%
- Cmax [16]: 1.9 µM
- Papp [18]: 67.2 ×10⁻⁶ cm/s
- clearance [22]: 21 mL/min/kg
SMILES: CN1CCN([C@H]2C[C@@H](c3nc(-c4ccc5ccc(-c6ccccc6)nc5c4F)c4c(N)ncnn43)C2)CC1
